Measured values published in ChEMBL document CHEMBL1140914, “Synthesis and in vitro and in vivo evaluation of 18F-labeled positron emission tomography (PET) ligands for imaging the vesicular acetylcholine transporter” (J Med Chem, 2009).
Values belong to the compound of their own block, whether it stands above or below them.

What was measured:
[1] = Displacement of [3H]DTG from sigma2 receptor in rat liver membrane; assay type: cell membranes
Summary of the method: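 Rat liver membrane homogenate (~300 μg protein) incubated 2 h at room temperature with ~5 nM [3H]DTG plus 1 μM (+)-pentazocine to mask σ1 sites. Haloperidol 10 μM defines nonspecific binding. Filtered and counted.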

[2] = target: Sigma non-opioid intracellular receptor 1 (Cavia porcellus, UniProt Q60492); assay: Displacement of [3H](+)-pentazocine from sigma1 receptor in guinea pig brain membrane by liquid scintillation counting; assay type: cell membranes
[3] = target: T1, Vesicular acetylcholine transporter (Homo sapiens, UniProt Q16572); assay: Displacement of [3H]vesamicol from human vesicular acetylcholine transporter expressed in rat PC12 cells by liquid scintillation spectrometry; assay type: cell-based, PC-12
T1 sequence (Q16572 whole entry): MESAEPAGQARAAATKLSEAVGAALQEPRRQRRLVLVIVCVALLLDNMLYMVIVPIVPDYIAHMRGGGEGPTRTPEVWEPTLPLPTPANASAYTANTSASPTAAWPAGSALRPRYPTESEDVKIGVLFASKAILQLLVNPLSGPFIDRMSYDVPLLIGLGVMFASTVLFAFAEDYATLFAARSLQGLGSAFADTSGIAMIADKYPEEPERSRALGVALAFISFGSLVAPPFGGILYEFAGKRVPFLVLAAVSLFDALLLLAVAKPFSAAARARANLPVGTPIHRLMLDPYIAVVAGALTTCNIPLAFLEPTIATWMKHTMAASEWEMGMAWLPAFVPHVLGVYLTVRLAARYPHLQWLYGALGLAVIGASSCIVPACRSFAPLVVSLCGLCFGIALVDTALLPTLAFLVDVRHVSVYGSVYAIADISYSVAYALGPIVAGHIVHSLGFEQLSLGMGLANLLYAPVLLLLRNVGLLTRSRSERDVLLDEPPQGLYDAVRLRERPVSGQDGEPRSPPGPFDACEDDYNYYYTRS

[4] = Selectivity ratio of Ki for human vesicular acetylcholine transporter to Ki for sigma1 receptor in guinea pig brain membrane; assay type: cell membranes
Bone [5] = assay: Drug uptake in Sprague-Dawley rat bone at 25 to 35 uCi, iv after 5 mins postinjection by […]; assay type: ADME, organism-based, Bone element; conditions: in vivo
Summary of the method: (§1)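 Mature male Sprague-Dawley rats (250–400 g) under 2–3% isoflurane got 25–35 μCi tracer in 100–150 μL saline via tail vein. Groups of at least 4 were euthanized at 5 min, 30 min, 1 h or 2 h. Brain was dissected into regions, and tissues were weighed and gamma counted against an injectate standard. Values are %ID/g, mean ± SD.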

Brain [6] = assay: Drug uptake in Sprague-Dawley rat brain at 25 to 35 uCi, iv after 5 mins postinjection by […]; assay type: ADME, organism-based; conditions: in vivo; summary of the method: as §1
Liver [7] = assay: Drug uptake in Sprague-Dawley rat liver at 25 to 35 uCi, iv after 1 hr postinjection by […]; assay type: ADME, organism-based; conditions: in vivo; summary of the method: as §1
Liver [8] = assay: Drug uptake in Sprague-Dawley rat liver at 25 to 35 uCi, iv after 30 mins postinjection by […]; assay type: ADME, organism-based; conditions: in vivo, 0.5 h; summary of the method: as §1
Blood [9] = assay: Drug uptake in Sprague-Dawley rat blood at 25 to 35 uCi, iv after 1 hr postinjection by […]; assay type: ADME, organism-based; conditions: in vivo; summary of the method: as §1
Heart [10] = assay: Drug uptake in Sprague-Dawley rat heart at 25 to 35 uCi, iv after 2 hrs postinjection by […]; assay type: ADME, organism-based; conditions: in vivo; summary of the method: as §1
Muscle tissue [11] = assay: Drug uptake in Sprague-Dawley rat muscle at 25 to 35 uCi, iv after 1 hr postinjection by […]; assay type: ADME, organism-based; conditions: in vivo; summary of the method: as §1
Lung [12] = assay: Drug uptake in Sprague-Dawley rat lung at 25 to 35 uCi, iv after 2 hrs postinjection by […]; assay type: ADME, organism-based; conditions: in vivo; summary of the method: as §1
[13] = Drug uptake in Sprague-Dawley rat fat at 25 to 35 uCi, iv after 30 mins postinjection by […]; assay type: ADME, organism-based, Adipose tissue; conditions: in vivo, 0.5 h; summary of the method: as §1
Heart [14] = assay: Drug uptake in Sprague-Dawley rat heart at 25 to 35 uCi, iv after 30 mins postinjection by […]; assay type: ADME, organism-based; conditions: in vivo, 0.5 h; summary of the method: as §1
Muscle tissue [15] = assay: Drug uptake in Sprague-Dawley rat muscle at 25 to 35 uCi, iv after 5 mins postinjection by […]; assay type: ADME, organism-based; conditions: in vivo; summary of the method: as §1
Bone [16] = assay: Drug uptake in Sprague-Dawley rat bone at 25 to 35 uCi, iv after 1 hr postinjection by […]; assay type: ADME, organism-based, Bone element; conditions: in vivo; summary of the method: as §1
Brain [17] = assay: Drug uptake in Sprague-Dawley rat brain at 25 to 35 uCi, iv after 30 mins postinjection by […]; assay type: ADME, organism-based; conditions: in vivo, 0.5 h; summary of the method: as §1
[18] = Drug uptake in Sprague-Dawley rat fat at 25 to 35 uCi, iv after 2 hrs postinjection by […]; assay type: ADME, organism-based, Adipose tissue; conditions: in vivo; summary of the method: as §1
Heart [19] = assay: Drug uptake in Sprague-Dawley rat heart at 25 to 35 uCi, iv after 5 mins postinjection by […]; assay type: ADME, organism-based; conditions: in vivo; summary of the method: as §1
Heart [20] = assay: Drug uptake in Sprague-Dawley rat heart at 25 to 35 uCi, iv after 1 hr postinjection by […]; assay type: ADME, organism-based; conditions: in vivo; summary of the method: as §1
Blood [21] = assay: Drug uptake in Sprague-Dawley rat blood at 25 to 35 uCi, iv after 30 mins postinjection by […]; assay type: ADME, organism-based; conditions: in vivo, 0.5 h; summary of the method: as §1
Blood [22] = assay: Drug uptake in Sprague-Dawley rat blood at 25 to 35 uCi, iv after 5 mins postinjection by […]; assay type: ADME, organism-based; conditions: in vivo; summary of the method: as §1
Brain [23] = assay: Drug uptake in Sprague-Dawley rat brain at 25 to 35 uCi, iv after 2 hrs postinjection by […]; assay type: ADME, organism-based; conditions: in vivo; summary of the method: as §1
Bone [24] = assay: Drug uptake in Sprague-Dawley rat bone at 25 to 35 uCi, iv after 2 hrs postinjection by […]; assay type: ADME, organism-based, Bone element; conditions: in vivo; summary of the method: as §1
Lung [25] = assay: Drug uptake in Sprague-Dawley rat lung at 25 to 35 uCi, iv after 1 hr postinjection by […]; assay type: ADME, organism-based; conditions: in vivo; summary of the method: as §1
[26] = Drug uptake in Sprague-Dawley rat fat at 25 to 35 uCi, iv after 5 mins postinjection by […]; assay type: ADME, organism-based, Adipose tissue; conditions: in vivo; summary of the method: as §1
Kidney [27] = assay: Drug uptake in Sprague-Dawley rat kidney at 25 to 35 uCi, iv after 1 hr postinjection by […]; assay type: ADME, organism-based; conditions: in vivo; summary of the method: as §1
Muscle tissue [28] = assay: Drug uptake in Sprague-Dawley rat muscle at 25 to 35 uCi, iv after 2 hrs postinjection by […]; assay type: ADME, organism-based; conditions: in vivo; summary of the method: as §1
Bone [29] = assay: Drug uptake in Sprague-Dawley rat bone at 25 to 35 uCi, iv after 30 mins postinjection by […]; assay type: ADME, organism-based, Bone element; conditions: in vivo, 0.5 h; summary of the method: as §1
Liver [30] = assay: Drug uptake in Sprague-Dawley rat liver at 25 to 35 uCi, iv after 2 hrs postinjection by […]; assay type: ADME, organism-based; conditions: in vivo; summary of the method: as §1
Lung [31] = assay: Drug uptake in Sprague-Dawley rat lung at 25 to 35 uCi, iv after 5 mins postinjection by […]; assay type: ADME, organism-based; conditions: in vivo; summary of the method: as §1
Brain [32] = assay: Drug uptake in Sprague-Dawley rat brain at 25 to 35 uCi, iv after 1 hr postinjection by […]; assay type: ADME, organism-based; conditions: in vivo; summary of the method: as §1
Muscle tissue [33] = assay: Drug uptake in Sprague-Dawley rat muscle at 25 to 35 uCi, iv after 30 mins postinjection by […]; assay type: ADME, organism-based; conditions: in vivo, 0.5 h; summary of the method: as §1
Liver [34] = assay: Drug uptake in Sprague-Dawley rat liver at 25 to 35 uCi, iv after 5 mins postinjection by […]; assay type: ADME, organism-based; conditions: in vivo; summary of the method: as §1
Kidney [35] = assay: Drug uptake in Sprague-Dawley rat kidney at 25 to 35 uCi, iv after 2 hrs postinjection by […]; assay type: ADME, organism-based; conditions: in vivo; summary of the method: as §1
Lung [36] = assay: Drug uptake in Sprague-Dawley rat lung at 25 to 35 uCi, iv after 30 mins postinjection by […]; assay type: ADME, organism-based; conditions: in vivo, 0.5 h; summary of the method: as §1
Kidney [37] = assay: Drug uptake in Sprague-Dawley rat kidney at 25 to 35 uCi, iv after 30 mins postinjection by […]; assay type: ADME, organism-based; conditions: in vivo, 0.5 h; summary of the method: as §1
Kidney [38] = assay: Drug uptake in Sprague-Dawley rat kidney at 25 to 35 uCi, iv after 5 mins postinjection by […]; assay type: ADME, organism-based; conditions: in vivo; summary of the method: as §1
[39] = Drug uptake in Sprague-Dawley rat fat at 25 to 35 uCi, iv after 1 hr postinjection by […]; assay type: ADME, organism-based, Adipose tissue; conditions: in vivo; summary of the method: as §1

Chain of Sigma non-opioid intracellular receptor 1 (Q60492 whole entry): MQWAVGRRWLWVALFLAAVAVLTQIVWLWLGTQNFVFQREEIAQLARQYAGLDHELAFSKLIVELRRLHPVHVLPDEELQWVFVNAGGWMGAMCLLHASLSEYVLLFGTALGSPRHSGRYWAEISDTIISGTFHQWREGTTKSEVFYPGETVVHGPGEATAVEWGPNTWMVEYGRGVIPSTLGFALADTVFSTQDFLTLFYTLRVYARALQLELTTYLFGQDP

Ki [1]: 278 nM
Compound: O=C(c1ccc(F)cc1)C1CCN([C@@H]2Cc3ccccc3C[C@H]2O)CC1 (stereo in doubt; (+)-9e)

Ki [2]: 220 nM
Ki [3]: 4.3 nM
Ki [1]: 320 nM
Ratio Ki [4]: 51
Compound: O=C(c1ccccc1)C1CCN([C@@H]2Cc3ccccc3C[C@H]2O)CC1 (racemic)

Drug uptake (Bone [5]): 0.307 % ID/g
Drug uptake (Brain [6]): 0.606 % ID/g
Drug uptake (Liver [7]): 1.402 % ID/g
Drug uptake (Liver [8]): 1.504 % ID/g
Drug uptake (Blood [9]): 0.043 % ID/g
Drug uptake (Heart [10]): 0.056 % ID/g
Drug uptake (Muscle tissue [11]): 0.076 % ID/g
Drug uptake (Lung [12]): 0.223 % ID/g
Drug uptake [13]: 0.177 % ID/g
Drug uptake (Heart [14]): 0.141 % ID/g
Drug uptake (Muscle tissue [15]): 0.079 % ID/g
Drug uptake (Bone [16]): 0.623 % ID/g
Drug uptake (Brain [17]): 0.153 % ID/g
Drug uptake [18]: 0.173 % ID/g
Drug uptake (Heart [19]): 0.328 % ID/g
Drug uptake (Heart [20]): 0.094 % ID/g
Drug uptake (Blood [21]): 0.071 % ID/g
Drug uptake (Blood [22]): 0.122 % ID/g
Drug uptake (Brain [23]): 0.059 % ID/g
Drug uptake (Bone [24]): 0.739 % ID/g
Drug uptake (Lung [25]): 0.346 % ID/g
Drug uptake [26]: 0.088 % ID/g
Drug uptake (Kidney [27]): 0.99 % ID/g
Drug uptake (Muscle tissue [28]): 0.047 % ID/g
Drug uptake (Bone [29]): 0.445 % ID/g
Drug uptake (Liver [30]): 1.188 % ID/g
Drug uptake (Lung [31]): 1.389 % ID/g
Drug uptake (Brain [32]): 0.095 % ID/g
Drug uptake (Muscle tissue [33]): 0.071 % ID/g
Drug uptake (Liver [34]): 1.939 % ID/g
Drug uptake (Kidney [35]): 0.853 % ID/g
Drug uptake (Lung [36]): 0.553 % ID/g
Drug uptake (Kidney [37]): 1.042 % ID/g
Drug uptake (Kidney [38]): 1.644 % ID/g
Drug uptake [39]: 0.196 % ID/g
Compound: O=C(c1ccc([18F])cc1)C1CCN([C@@H]2Cc3ccccc3C[C@H]2O)CC1 (racemic)
